In ChEMBL document CHEMBL1143557, “Discovery of a fluoroindolo[2,3-a]carbazole clinical candidate with broad spectrum antitumor activity in preclinical tumor models superior to the marketed oncology drug, CPT-11” (J Med Chem, 2005):

Tests used:
P388 [1] = experiment: Cytotoxic concentration against murine leukemia P388 cells; format: functional, cell-based, Mus musculus
P388 [2] = experiment: Ratio of IC50 of P388 cells to that of CPT45 cells; format: functional, Mus musculus
DNA topoisomerase 1 = molecular target: T1, DNA topoisomerase 1 (Homo sapiens, UniProt P11387); experiment: Topoisomerase I activity for single-strand breaks in the DNA substrate
T1 sequence (P11387 whole entry): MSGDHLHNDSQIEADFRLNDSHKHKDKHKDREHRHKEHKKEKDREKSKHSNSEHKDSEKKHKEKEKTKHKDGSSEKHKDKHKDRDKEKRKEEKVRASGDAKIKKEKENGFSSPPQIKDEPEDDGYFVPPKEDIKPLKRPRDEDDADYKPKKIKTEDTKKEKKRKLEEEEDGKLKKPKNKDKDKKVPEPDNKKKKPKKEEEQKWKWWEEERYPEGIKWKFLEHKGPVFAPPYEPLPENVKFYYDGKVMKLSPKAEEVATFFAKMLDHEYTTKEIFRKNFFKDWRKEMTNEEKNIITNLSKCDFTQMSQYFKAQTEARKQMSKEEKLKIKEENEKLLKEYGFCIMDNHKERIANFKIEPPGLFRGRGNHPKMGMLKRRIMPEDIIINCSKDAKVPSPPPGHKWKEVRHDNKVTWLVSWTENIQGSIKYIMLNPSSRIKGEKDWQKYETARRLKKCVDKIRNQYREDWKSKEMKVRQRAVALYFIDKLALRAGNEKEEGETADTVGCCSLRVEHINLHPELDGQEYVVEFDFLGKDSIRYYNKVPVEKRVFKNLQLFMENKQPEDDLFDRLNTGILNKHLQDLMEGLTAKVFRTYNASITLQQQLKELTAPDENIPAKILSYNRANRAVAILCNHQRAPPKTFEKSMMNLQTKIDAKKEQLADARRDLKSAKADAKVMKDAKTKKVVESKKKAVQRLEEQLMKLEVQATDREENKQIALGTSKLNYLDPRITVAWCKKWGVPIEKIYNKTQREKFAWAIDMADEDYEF
In short: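 Topo I-mediated DNA cleavage assay using covalently closed, supercoiled phage PM2 DNA as substrate; read-out is induction of single-strand breaks.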

HT-29 [3] = experiment: Antitumor activity against HT-29 human colon carcinoma xenograft model; Activity expressed as no. of cures by total (8); format: functional
HT-29 [4] = experiment: Optimal dose required for antitumor activity against HT-29 human colon carcinoma xenograft model when administered once a day iv dosing every other day for five doses (q2dx5,iv); format: functional
HT-29 [5] = experiment: In vivo antitumor activity against HT-29 human colon carcinoma xenograft model when administered iv, (1:1:8 cremophor: ethanol: water vehicle) expressed as optimal effect in LCK; format: functional
HT-29 [6] = experiment: Optimal dose required for antitumor activity against HT-29 human colon carcinoma xenograft model when administered once a day iv dosing every other day for five doses (q2dx5,iv); MTD=30 mg.kg/inj; format: functional
HT-29 [7] = experiment: Optimal dose required for antitumor activity against HT-29 human colon carcinoma xenograft model when administered twice a day iv dosing every other day for five doses (2q2dx5,iv); format: functional

Structure (SMILES) | IC50 (P388 [1]; Mus musculus, P388) | Ratio (P388 [2]) | EC50 (DNA topoisomerase 1) | No. of cures (HT-29 [3]) | Optimal dose (HT-29 [4]) | Activity (HT-29 [5]) | Optimal dose (HT-29 [6]) | Optimal dose (HT-29 [7]) | IC50 (P388 [1]; p388)
O=C1NC(=O)c2c1c1c3cc(F)ccc3[nH]c1c1c2c2cc(F)ccc2n1C1OC(CO)C(F)(F)C(O)C1O (centres undefined) | 3 nM | 380 | 80 nM | – | – | – | – | – | –
O=C1NC(=O)c2c1c1c3ccc(F)cc3[nH]c1c1c2c2ccc(F)cc2n1C1OC(CO)C(F)C(O)C1O (centres undefined) | 3 nM | 59 | 200 nM | – | – | – | – | – | –
O=C1NC(=O)c2c1c1c3cc(F)c(F)cc3sc1c1c2c2cc(F)c(F)cc2n1C1OC(CO)C(F)(F)C(O)C1O (centres undefined) | 0.4 nM | 580 | 500 nM | – | – | – | – | – | –
O=C1NC(=O)c2c1c1c3cc(F)c(F)cc3sc1c1c2c2cc(F)c(F)cc2n1C1OC(CF)C(O)C(O)C1O (centres undefined) | 52 nM | 119 | 1500 nM | – | – | – | – | – | –
O=C1NC(=O)c2c1c1c3cc(F)ccc3[nH]c1c1c2c2cc(F)ccc2n1C1OC(COF)C(F)C(O)C1O (centres undefined) | 4 nM | 450 | 410 nM | 0 | 13 mg.kg/inj | 1.6 | – | – | –
O=C1NC(=O)c2c1c1c3cc(F)ccc3sc1c1c2c2cc(F)ccc2n1C1OC(CF)C(O)C(O)C1O (centres undefined) | 16 nM | 110 | 420 nM | – | – | – | – | – | –
O=C1NC(=O)c2c1c1c3cc(F)ccc3[nH]c1c1c2c2cc(F)ccc2n1C1OC(CO)C(O)C(O)C1O (centres undefined) | 18 nM | 183 | 240 nM | – | – | – | – | – | –
O=C1NC(=O)c2c1c1c3cc(F)ccc3[nH]c1c1c2c2cc(F)ccc2n1C1OC(CO)C(F)C(O)C1O (centres undefined) | 2 nM | 380 | 110 nM | 2 | – | 3.1 | 20 mg.kg/inj | – | –
NCC1OC(n2c3cc(F)c(F)cc3c3c4c(c5c6cc(F)c(F)cc6[nH]c5c32)C(=O)NC4=O)C(O)C(O)C1(F)F (centres undefined) | 60 nM | 16 | 50 nM | – | – | – | – | – | –
O=C1NC(=O)c2c1c1c3cc(F)c(F)cc3[nH]c1c1c2c2cc(F)c(F)cc2n1C1OC(CO)C(F)C(O)C1O (centres undefined) | 4 nM | 500 | 750 nM | – | – | – | – | – | –
O=C1NC(=O)c2c1c1c3cc(F)c(F)cc3[nH]c1c1c2c2cc(F)c(F)cc2n1C1OC(CF)C(O)C(O)C1O (centres undefined) | 34 nM | 52 | 3000 nM | – | – | – | – | – | –
O=C1NC(=O)c2c1c1c3cc(F)c(F)cc3sc1c1c2c2cc(F)c(F)cc2n1C1OC(CO)C(F)C(O)C1O (centres undefined) | 3 nM | >1658 | 40 nM | 2 | – | >2.3 | – | 11 mg.kg/inj | –
NCC1OC(n2c3ccc(F)cc3c3c4c(c5c6cc(F)ccc6[nH]c5c32)C(=O)NC4=O)C(O)C(O)C1F (centres undefined) | 14 nM | 37 | 70 nM | – | – | – | – | – | –
O=C1NC(=O)c2c1c1c3cc(F)ccc3[nH]c1c1c2c2cc(F)ccc2n1C1OC(CF)C(O)C(O)C1O (stereo in doubt; 6) | – | 98 | 480 nM | – | – | – | – | – | 50 nM
O=C1NC(=O)c2c1c1c3cc(F)ccc3[nH]c1c1c2c2cc(F)ccc2n1C1OC(CF)C(O)C(O)C1O (stereo in doubt; 10) | – | 110 | 4400 nM | – | – | – | – | – | 12 nM
